PHOSPHO1 inh = PubChem AID 1565; Phosphoethanolamine/phosphocholine phosphatase (Homo sapiens), Q8TCT1; recombinant PHOSPHO1, absorbance phosphatase assay; inhibition, % at 13.3 µM; hit rate 1.1% among 290,000; in the data active = inhibition above about 60%
Efa HMGR inh = inhibitors of E. faecalis class II HMGR, primary screen, biochemical, Enterococcus faecalis; inhibition, % at 10 µM; hit rate 0.41% among 190,000; purified E. faecalis HMGR, NADPH absorbance 340 nm kinetic; HMG-CoA reductase (Enterococcus faecalis, mvaE);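 active = inhibition above a set limit, the median over all tested compounds plus 3 SD, cut at about 9.5% in these data; inconclusive = no clear call, values can overlap the other calls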;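 also: enzyme runs in reverse so mevalonate oxidation gives rising NADPH absorbance; 0% = complete reaction with DMSO and 100% = background rate lacking mevalonate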
Runt-CBFb FRET = inhibitors of RUNX1 Runt–CBFb binding, primary screen, biochemical, FRET, Cerulean-Runt, Venus-CBFb, uHTS. inhibition, % at 20 µM. Cerulean-Runt/Venus-CBFb FRET ratio 530/480, 1 h. hit rate 0.46% among 220,000. AID 1496, 2009. Runt-related transcription factor 1 (Homo sapiens) + Core-binding factor subunit beta …;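 active = inhibition over about 50% at 20 µM in the single-dose screen, limit read from the data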;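 also: 0% = DMSO wells and 100% = excess unlabeled CBFb competitor control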
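Assay system: Cerulean-Runt domain fusion protein, energy donor; Signal: fluorescence energy transfer, 422 nm excitation, 530/480 nm emission; Timing: 1 h compound exposure, room temperature; Control set: unlabeled CBFb; Medium: Tris buffer pH 7.5 with salts and BSA; Compound: single test concentration of 20 µM, 1% DMSO final; Probe or stimulus: Venus-CBFb 100 nM.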
Wee1 stabilizer = Wee1 degradation inhibitors, primary screen, cell-based, HeLa, Wee1K328M-luciferase, luminescence. reporter increase, % at 5 µM. HeLa Luc-Wee1K328M stability; 100% = proteasome inhibitor MG132 effect. hit rate 1.2% among 220,000. Wee1-like protein kinase (Homo sapiens), P30291;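 active = activation above the mean of all tested compounds plus 3 SD, set per screening run, cut at about 8.8% in these data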;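 also: cells exposed to compound for 20 h before luminescence read; 0% = DMSO alone and 100% = MG132 at 30 µM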
Target sequence (P30291 whole entry K328M): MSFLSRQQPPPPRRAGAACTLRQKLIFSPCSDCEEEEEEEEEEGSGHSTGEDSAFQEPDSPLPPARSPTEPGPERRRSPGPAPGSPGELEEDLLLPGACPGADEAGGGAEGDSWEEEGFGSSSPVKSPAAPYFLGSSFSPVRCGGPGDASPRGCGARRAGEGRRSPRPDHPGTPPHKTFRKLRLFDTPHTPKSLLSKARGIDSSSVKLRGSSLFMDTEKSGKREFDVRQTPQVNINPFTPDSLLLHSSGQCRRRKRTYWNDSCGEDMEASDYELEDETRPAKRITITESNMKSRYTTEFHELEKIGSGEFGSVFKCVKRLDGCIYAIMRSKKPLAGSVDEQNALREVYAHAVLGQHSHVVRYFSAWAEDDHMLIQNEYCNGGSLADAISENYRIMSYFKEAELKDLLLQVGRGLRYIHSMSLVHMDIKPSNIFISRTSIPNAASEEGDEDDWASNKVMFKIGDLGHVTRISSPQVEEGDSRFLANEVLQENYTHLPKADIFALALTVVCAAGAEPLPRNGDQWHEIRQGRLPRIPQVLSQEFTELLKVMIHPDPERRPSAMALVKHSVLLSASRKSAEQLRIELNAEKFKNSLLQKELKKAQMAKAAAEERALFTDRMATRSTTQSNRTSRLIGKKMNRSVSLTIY
RanGTP-Impb inh = inhibitors of RanGTP-importin-beta interaction, primary screen, biochemical, FRET, CFP-Ran, YFP-importin-beta, homogeneous. inhibition, % (concentration not given with the values). hit rate 1.1% among 300,000. cell-free CFP-Ran/YFP-importin-beta FRET ratio. AID 2216, 2009;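 active = more than half of the replicate wells show a fall in the fluorescence ratio signal beyond about 16%, limit read from the data, passing the limit was not always enough; inconclusive = exactly half of the replicate wells pass the set limit; inactive = fewer than half of replicates pass the limit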;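 also: 0% = DMSO wells and 100% = Ran loaded with GDP instead of GTP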
Runt-SMMHC FRET = inhibitors of RUNX1 Runt–CBFb-SMMHC binding, primary screen, biochemical, FRET, Cerulean-Runt, Venus-CBFb-SMMHC, uHTS | hit rate 0.74% among 220,000 | inhibition, % at 20 µM | Cerulean-Runt/Venus-CBFb-SMMHC FRET ratio 530/480, 1 h | AID 1434, 2008 | Runt-related transcription factor 1 (Homo sapiens) + Core-binding factor subunit beta …;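 active = mean inhibition across duplicate retests at 20 µM reaching about 50%, limit read from the data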;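 also: 0% = DMSO wells and 100% = wells with excess untagged CBFb-SMMHC; inhibitors lower the FRET ratio by blocking Runt binding to CBFb-SMMHC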
Starred values were filed as active, the others as inactive; ? = inconclusive; . = no result shown. Sampled rows, rich in hits. Any-hit rate of the full collection: about 3.4%.

SMILES	PHOSPHO1 inh	Efa HMGR inh	Runt-CBFb FRET	Wee1 stabilizer	RanGTP-Impb inh	Runt-SMMHC FRET
COc1ccc(C(=O)OC(C)C(=O)NC2CCCCC2C)cc1S(=O)(=O)N1CCOCC1 (centres undefined)	.	.	.	.	6	.
Cc1ccc(NC(=O)c2cccc(S(=O)(=O)N(C)C3CCCCC3)c2)nc1	.	.	.	.	0	.
CSc1ccc(CN(C)C(=O)CNC(=O)c2sc3ccccc3c2Cl)cc1	34	.	.	.	4	.
O=C(NC1CC1)[C@@H]1CSC2c3ccccc3C(=O)N21 (some centres undefined)	34	.	.	.	-1	.
CCOC(=O)N1CCN(C(=O)c2ccc(N(Cc3ccc(C)cc3)S(C)(=O)=O)cc2)CC1	0	-3	-2	4	5	0
Cc1cn2nc(N)c3ccccc3c2n1	-25	-3	0	6	.	-1
C=CCc1ccccc1OCC(=O)OCCNC(=O)c1cccnc1	71*	-3	4	-1	8	-1
c1ccc(CNc2c3ccccc3nc3ccccc23)cc1	3	.	.	.	91*	.
O=[N+]([O-])c1cccc(/C=C/c2ccccn2)c1	8	.	0	10.0*	-1	-2
Nc1ccc(C(=O)OCC(=O)Nc2ccc3c(c2)OCO3)cc1[N+](=O)[O-]	-1	-4	2	11*	5	-3
O=c1cc(CSc2nnc(-c3cccs3)n2Cc2ccccc2)nc2sc3ccccc3n12	69*	-6	2	0	3	0
N/C(=N\OC(=O)CN1C(=O)c2ccccc2C1=O)c1ccc(Cl)cc1	32	1	-3	0	?	-4
COc1ccc(C2CC3(O)NC(=O)C(C#N)(C3C)C2(C#N)C#N)cc1 (centres undefined)	20	.	-3	8	3	1
O=C(Nc1ccc(N2CCN(C(=O)c3cccs3)CC2)c(Cl)c1)c1cccnc1	42	11*	1	0	1	-3
CN(C)C(=O)c1cn(-c2ccccc2)nc1-c1cccs1	8	0	-2	0	-3	0
c1ccc(CNc2ncnc3ccccc23)cc1	-3	-6	-1	2	1	-6
Cc1c(-c2nc(N)nc(Nc3ccccc3)n2)oc2ccccc12	-7	2	0	10.0*	?	20
Oc1ccc(/C=N/Nc2cc(N3CCCC3)nc(N3CCCC3)n2)cc1	-50	-2	2	1	86*	-1
c1ccc(CSc2nnc(Cc3ccccn3)o2)cc1	20	.	-1	2	22*	1
N#CC1=C(N)C(C#N)(C#N)[C@H](c2ccoc2)[C@H]2CN(Cc3ccccc3)CC=C12	-13	3	40	5	107*	57*
CCn1cc(/C=C(\NC(=O)c2ccccc2F)C(=O)NCCN2CCOCC2)c2ccccc21	65*	.	.	.	0	.
COC(=O)c1sccc1NC(=O)Nc1ccccc1C	37	.	.	.	.	.
C#C[C@]1(O)CC[C@H]2[C@@H]3CCC4=C(CCC(=O)C4)[C@H]3CC[C@@]21C	-4	-3	0	0	-3	4
O=C(COC(=O)c1nc(Cl)ccc1Cl)Nc1ccc2[nH]c(=O)[nH]c2c1	.	.	.	.	2	.
Oc1c(C=NCc2ccncc2)sc2ccccc12	-50	-2	42	-1	13	66*
SMILES	PHOSPHO1 inh	Efa HMGR inh	Runt-CBFb FRET	Wee1 stabilizer	RanGTP-Impb inh	Runt-SMMHC FRET
CCC(=O)Nc1ccc(Oc2ccc(NC(=O)CC)c(NC(=O)CC)c2)cc1	2	-4	1	-1	-9	-5
Cc1cccc(N(C)C(=O)CN(C)S(=O)(=O)c2ccc3c(c2)c(=O)n(C)c(=O)n3C)c1	28	.	.	.	7	.
COc1ccc(/C(N)=N/OC(=O)c2cccs2)cc1	20	.	1	10.0*	-5	-2
Nn1c(COc2cccc(Br)c2)nnc1SCC(=O)N1CCc2ccccc2C1	82*	-10	-3	-1	2	1
COc1ccc(OCCCC(=O)NNC(=O)c2ccncc2)cc1	.	.	.	.	0	.
Clc1nccnc1-c1ccccc1	9	1	-2	-2	0	8
Cc1cc(C(=O)CSc2nnc(-c3cccs3)n2Cc2ccccc2)c(C)n1C	90*	-7	-4	-1	0	3
O=[N+]([O-])c1cc2c(c(CSc3nnc(Nc4ccccc4)s3)c1)OCOC2	100*	0	0	5	-7	-10
Cc1ccc(C(=O)Nn2c(O)c(C=C3N=c4ccccc4=N3)sc2=S)cc1	-105	-2	-3	1	-2	-12
Oc1ccc(CCNc2c3ccccc3nc3ccccc23)cc1O	18	.	.	.	103*	.
Nc1nn2cc(-c3ccccc3)nc2c2ccccc12	-23	11*	0	3	4	2
CC(=O)N1CC=C2C(C#N)=C(N)C(C#N)(C#N)C(C)C2C1 (centres undefined)	36	1	7	-2	-2	4
COc1ccc2nc(SCC(=O)NC3CC3)c(C#N)cc2c1	-17	.	.	.	?	.
Cc1ccn(CCSCC(=O)O)n1	-8	1	-2	-3	5	-2
COc1ccc(/C=N/NC(=O)c2ccco2)cc1OCc1ccccc1	29	.	0	2	0	-6
O=C1COc2ccc(C(=O)CSc3nnc(-c4cccs4)n3Cc3ccccc3)cc2N1	74*	-5	-1	2	-1	-4
O=C(N/N=C/c1coc2ccccc2c1=O)c1cn(-c2ccccc2)nc1-c1ccccc1	-3	-4	0	10.0*	4	0
Cc1ccccc1-c1ccc(/C=C2/SC(N3CCOCC3)=NC2=O)o1	20	.	-21	-2	20*	-42
O=C(Nn1c(O)c(C=C2N=c3ccccc3=N2)sc1=S)c1ccc(Cl)cc1	42	-8	8	5	33*	-6
Oc1ccc(/C=N/Nc2nc(N3CCCC3)nc(N3CCCC3)n2)cc1O	28	4	5	4	-4	-1
CCOc1ccc(OCC(=O)c2c(O)c3ccccc3oc2=O)cc1	68*	0	8	-3	-1	2

Screens as filed in PubChem.
